Experiments:
[1] = target: T1, Amyloid-beta precursor protein (Homo sapiens, UniProt P05067); assay: Displacement of [3H]PIB from human amyloid beta (1 to 40) fibrils after 3 hrs by liquid scintillation counting
[2] = n-octanol-water partition coefficient, log P of the compound; assay type: physicochemical
[3] = tested on: Escherichia coli BL21(DE3); assay: Inhibition of amyloid beta (1 to 42) aggregation in Escherichia coli competent cells BL21 (DE3) at 200 uM after overnight incubation by Thioflavin-S steady-state fluorescence assay
In short: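 Aβ42 (extra N-terminal Met) expressed from pET28a in E. coli BL21(DE3). Cells grown in M9 minimal medium with 50 μg/mL kanamycin and 25 μM Th-S (final), IPTG-induced or not, with compound at 200 μM final in DMSO, overnight at 37 °C, 1400 rpm. Th-S read at ex 440 nm, em 460–600 nm. Amyloid band = induced minus noninduced spectrum, normalized to OD600.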

[4] = Inhibition of amyloid beta (1 to 42) aggregation in vitro cell-free polymerization assay
[5] = target: T1, Amyloid-beta precursor protein; assay: Inhibition of amyloid beta (1 to 42) (unknown origin) aggregation by Thioflavin-T fluorescence assay
[6] = target: T1, Amyloid-beta precursor protein; assay: Inhibition of amyloid beta (1 to 42) (unknown origin) aggregation at 200 uM after 48 hrs by Thioflavin-T fluorescence assay relative to control
[7] = target: T1, Amyloid-beta precursor protein; assay: Inhibition of recombinant amyloid beta (1 to 42) fibrils (unknown origin) by thioflavin-T fluorescence assay
[8] = target: T1, Amyloid-beta precursor protein; assay: Inhibition of amyloid beta (1 to 42) (unknown origin) aggregation assessed as apparent elongation constant at 200 uM after 48 hrs by Thioflavin-T fluorescence assay
[9] = target: T1, Amyloid-beta precursor protein; assay: Inhibition of amyloid beta (1 to 42) (unknown origin) aggregation assessed as end-time for aggregation at 200 uM after 48 hrs by Thioflavin-T fluorescence assay
[10] = target: T1, Amyloid-beta precursor protein; assay: Inhibition of amyloid beta (1 to 42) (unknown origin) aggregation assessed as lag time at 200 uM in Escherichia coli BL21 (DE3) cells by Thioflavin-S staining time-course kinetics (reference value: 64.4 mins)
[11] = target: T1, Amyloid-beta precursor protein; assay: Inhibition of amyloid beta (1 to 42) (unknown origin) aggregation assessed as half life for aggregation at 200 uM by Thioflavin-S fluorescence assay
[12] = n-octanol/water, read-out: logP

T1 sequence (P05067 whole entry): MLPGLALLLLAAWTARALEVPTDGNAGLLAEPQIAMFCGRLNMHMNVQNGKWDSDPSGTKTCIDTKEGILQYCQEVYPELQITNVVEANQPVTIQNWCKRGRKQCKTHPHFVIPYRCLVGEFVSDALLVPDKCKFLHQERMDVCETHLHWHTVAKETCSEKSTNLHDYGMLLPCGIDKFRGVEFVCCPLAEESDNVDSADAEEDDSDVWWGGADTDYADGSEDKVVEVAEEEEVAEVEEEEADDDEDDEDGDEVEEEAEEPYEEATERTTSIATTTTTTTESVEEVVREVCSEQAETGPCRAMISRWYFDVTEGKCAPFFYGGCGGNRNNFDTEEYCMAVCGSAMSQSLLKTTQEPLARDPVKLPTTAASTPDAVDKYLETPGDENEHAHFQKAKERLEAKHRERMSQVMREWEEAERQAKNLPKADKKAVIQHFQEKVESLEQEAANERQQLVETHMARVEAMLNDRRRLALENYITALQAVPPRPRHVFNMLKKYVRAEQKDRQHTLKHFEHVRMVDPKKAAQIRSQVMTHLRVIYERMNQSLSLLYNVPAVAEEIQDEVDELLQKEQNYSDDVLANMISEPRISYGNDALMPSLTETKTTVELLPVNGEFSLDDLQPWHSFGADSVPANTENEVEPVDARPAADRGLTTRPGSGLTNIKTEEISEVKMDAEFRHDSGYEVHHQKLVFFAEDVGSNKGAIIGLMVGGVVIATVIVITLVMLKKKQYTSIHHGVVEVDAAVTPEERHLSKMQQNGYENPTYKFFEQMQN

CNc1ccc(-c2nc3ccc(O)cc3s2)cn1
Kd [1]: 0.0084 µM | logP [2, 12]: 2.7

COc1cc(/C=C/C(=O)CC(=O)/C=C/c2ccc(O)c(OC)c2)ccc1O
inhibition [3]: 37.8%

COc1ccc2[nH]cc(CCNC(C)=O)c2c1
inhibition [3]: 7.5%

COc1cccc(C=O)c1O
inhibition [3]: 18.5%

O=C(/C=C/c1ccc(O)c(O)c1)O[C@H](Cc1ccc(O)c(O)c1)C(=O)O
inhibition [3]: 5.5%

O=C1c2c(O)cc(O)cc2O[C@H](c2cc(O)c(O)c(O)c2)[C@H]1O [AMPELOPSIN]
IC50 [4]: 25.3 µM | IC50 [5]: 12.8 to 25.3 µM

O=c1cc(-c2ccc(O)cc2)oc2cc(O)cc(O)c12 [APIGENIN]
inhibition [6]: 52.7% | IC50 [7]: 23 to 39 µM | logP [2, 12]: 2.2 | Ke(app) [8]: 61.6 M⁻¹ s⁻¹ | TIME [9]: 8.85 h | Tlag [10]: 81.3 min | inhibition [3]: 77.3% | IC50 [5]: 176 µM | T1/2 [11]: 5.1 h

O=c1c(O)c(-c2ccccc2O)oc2cc(O)cc(O)c12 [DATISCETIN]
IC50 [4]: 55.4 µM

O=c1c(O)c(-c2ccccc2)oc2cc(O)cc(O)c12 [GALANGIN]
IC50 [4]: > 500 µM

O=c1c(O)c(-c2ccc(O)cc2)oc2cc(O)cc(O)c12 [KAEMPFEROL]
IC50 [4]: 75.1 µM

O=c1c(O)c(-c2ccc(O)cc2O)oc2cc(O)cc(O)c12 [MORIN]
IC50 [4]: 30.3 µM

O=c1c(O)c(-c2ccc(O)c(O)c2)oc2cc(O)cc(O)c12 [QUERCETIN]
inhibition [6]: 75.4% | logP ([2]; octanol/water): 2.7 | IC50 [4]: 15.3 µM | Tlag [10]: 82.7 min | inhibition [3]: 81.3% | IC50 [5]: 125 µM
